Consider 10 molecules from ChEMBL document CHEMBL3407440, “Monocarbonyl analogs of curcumin inhibit growth of antibiotic sensitive and resistant strains of Mycobacterium tuberculosis” (Eur J Med Chem, 2015).

Data set [1] has as its system Mycobacterium marinum. The experiment in a line: Antituberculosis activity against Mycobacterium marinum assessed as diameter of zone of inhibition at 100 mM incubated for 7 days by disk diffusion assay. Format: functional. The conditions noted are these: 168 h, read-out: DIZ. In short, it runs like this: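 Mm 1218R grown in 7H9-ADC (0.025% Tween 80) to OD600 0.35, diluted to OD600 0.04, spread on 7H10-OADC agar and air-dried 10 min. A 6 mm disk received 10 µl of 100 mM analog (in DMSO or water). Plates were incubated 7 days at 30 °C in 5% CO2 (legend: 32 °C), three plates per analog. The bacteria-free zone around the disk was measured.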
Background: Agar diffusion results depend on both activity and mobility in agar.

The nature of data set [2]: Tmax in Swiss Webster male mouse at 12.5 mg/kg, ip. Format: ADME, organism-based. Set-up: dose 12.5 mg/kg, route intraperitoneal. The note with it: in vivo.
A short description of data set [3]: Cmax in Swiss Webster male mouse at 12.5 mg/kg, ip. Format: ADME, organism-based. The arrangement: dose 12.5 mg/kg, route intraperitoneal. The conditions noted are these: in vivo.
Data set [4] is described as follows: Half life in Swiss Webster male mouse at 12.5 mg/kg, ip. The note with it: in vivo. The arrangement: dose 12.5 mg/kg, route intraperitoneal. Format: ADME, organism-based.
For data set [5], the system named is Mycobacterium marinum. Kind of data set: Antituberculosis activity against Mycobacterium marinum assessed as growth inhibition after 72 hrs by liquid culture assay. Format: functional, organism-based. A digest of the protocol: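 Mm 1218R grown in 7H9-ADC (0.025% Tween 80) to OD600 0.35, then diluted to OD600 0.04. Cultured 72 h with analog in DMSO at 0.780–100 µM (twofold steps), in duplicate, alongside no-drug and 1% DMSO vehicle controls. Mean ± SEM of three experiments.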

Data set [6] relates to Mycobacterium tuberculosis. Kind of data set: Antituberculosis activity against Mycobacterium tuberculosis Beijing F2 assessed as growth inhibition after 72 hrs by liquid culture assay. Format: functional, organism-based. The note with it: Beijing F2, 72 h.
Data set [7] relates to Mycobacterium tuberculosis. Kind of data set: Antituberculosis activity against Mycobacterium tuberculosis H37Rv assessed as growth inhibition after 72 hrs by liquid culture assay. Format: functional, organism-based.
The nature of data set [8]: Tmax in CD2F1 male mouse at 10 mg/kg, ip. The conditions noted are these: in vivo. Set-up: dose 10 mg/kg, route intraperitoneal. Format: ADME, organism-based.
A short description of data set [9]: Tmax in CD2F1 male mouse at 10 mg/kg, po. Format: ADME, organism-based. The arrangement: dose 10 mg/kg, route oral. The conditions noted are these: in vivo.
The nature of data set [10]: Cmax in CD2F1 male mouse at 10 mg/kg, ip. Format: ADME, organism-based. The arrangement: dose 10 mg/kg, route intraperitoneal. The conditions noted are these: in vivo.
A short description of data set [11]: Cmax in CD2F1 male mouse at 10 mg/kg, po. Format: ADME, organism-based. Set-up: dose 10 mg/kg, route oral. The note with it: in vivo.
Data set [12] is described as follows: Half life in CD2F1 male mouse at 10 mg/kg, ip. Set-up: dose 10 mg/kg, route intraperitoneal. Format: ADME, organism-based. The note with it: in vivo.
Data set [13] is described as follows: Half life in CD2F1 male mouse at 10 mg/kg, po. Format: ADME, organism-based. Set-up: dose 10 mg/kg, route oral. The conditions noted are these: in vivo.
Data set [14] concerns Mycobacterium marinum. Kind of data set: Antituberculosis activity against rifampicin-resistant Mycobacterium marinum assessed as growth inhibition after 72 hrs by liquid culture assay. Format: functional, organism-based. A digest of the protocol:
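Rifampicin-resistant Mm 1218R^rifR cultured in 7H9-ADC broth with DMSO, rifampicin or analog at varied concentrations for 72 h. Growth read as OD600 and normalized to untreated culture; IC50 derived. Mean ± SEM of three experiments.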

Data set [15] has as its system Mycobacterium tuberculosis. The experiment in a line: Antituberculosis activity against Mycobacterium tuberculosis H37Rv assessed as zone of inhibition at 100 mM incubated for 28 days by disk diffusion assay. Format: functional, organism-based. The conditions noted are these: 672 h. A digest of the protocol: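 Disk diffusion on Mtb H37Rv plates: disk loaded with 100 mM analog, plates incubated 28 days at 37 °C, then zone of inhibition measured.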

Data set [16] in a line: Tmax in CD1 male mouse at 50 mg/kg, po. Format: ADME, organism-based. The arrangement: dose 50 mg/kg, route oral. The note with it: in vivo.
Data set [17] is described as follows: Cmax in CD1 male mouse at 50 mg/kg, po. Format: ADME, organism-based. The arrangement: dose 50 mg/kg, route oral. The conditions noted are these: in vivo.
Data set [18] is described as follows: Half life in CD1 male mouse at 50 mg/kg, po. Format: ADME, organism-based. The arrangement: dose 50 mg/kg, route oral. The conditions noted are these: in vivo.
Data set [19] concerns Mycobacterium marinum. Kind of data set: Potentiation of antituberculosis activity against Mycobacterium marinum assessed as UBS-109-induced growth inhibition at 0.3 uM after 72 hrs by liquid culture assay. Format: functional, organism-based. A digest of the protocol:
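Mm cultured in 7H9-ADC broth with rifampicin (0.250–4 µg/mL) alone or combined with analog (6.250–100 µM), in duplicate, with no-drug and 1% DMSO controls. OD600 read after 72 h and normalized to vehicle. Combinations compared with each agent alone by nonparametric ANOVA. Mean ± SEM of three experiments.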

SMILES strings stand for the structures. Activity calls are given as the source filed them.

Turning to `O=C1/C(=C/c2ccccn2)CSC/C1=C\c1ccccn1`, the zone of inhibition at 100000 µM in [1] came out at 2.7 mm.
On to `COC(=O)CCC(=O)N1C/C(=C\c2ccccc2F)C(=O)/C(=C/c2ccccc2F)C1`, for which the zone of inhibition at 100000 µM in data set [1] is 1.8 mm.
For `COc1cc(/C=C/C(=O)CC(=O)/C=C/c2ccc(O)c(OC)c2)ccc1O` [CURCUMIN], the zone of inhibition at 100000 µM in data set [1] was found to be 1.1 mm.
What is called Tmax is the time at which the peak concentration occurs. One may read the Cmax as the highest concentration seen after dosing. The half-life is the time needed for the level to fall by half in the phase considered. For `O=C1/C(=C/c2ccccn2)CNC/C1=C\c1ccccn1`, the zone of inhibition at 100000 µM in data set [1] came out at 4.7 mm. The Tmax in data set [2] was 0.25 h. Further, the Cmax in data set [3] came out at 1070 ng/mL. Moreover, the half-life in data set [4] was 2.2 h.
Turning to `O=C1C(Cc2ccccn2)CNCC1Cc1ccccn1` (stereo unspecified), the zone of inhibition at 100000 µM in [1] came out at 0 mm.
In the case of `CN1C/C(=C\c2ccccc2F)C(=O)/C(=C/c2ccccc2F)C1`, the zone of inhibition at 100000 µM in data set [1] came out at 1.4 mm.
For orientation: IC50 means the point on the concentration scale where inhibition reaches its midpoint. For `O=C1/C(=C/c2ccccc2F)CNC/C1=C\c1ccccc1F`, the zone of inhibition at 100000 µM in data set [1] was found to be 2.6 mm. Moreover, the values for the IC50 in [5], in data set [6] and in data set [7] were 25 µM, 50 µM and 20 µM, respectively. Besides, the Tmax in data set [8] and in data set [9] was 3 min in each case. In addition, the Cmax in data set [10] stood at 259 ng/mL; in data set [11], 275 ng/mL. The values for the half-life in data set [12] and in data set [13] were 3.65 h and 2.95 h, respectively.
Take `CN1C/C(=C\c2ccccn2)C(=O)/C(=C/c2ccccn2)C1`: in data set [1], the zone of inhibition at 100000 µM was 5.7 mm. The IC50 in data set [5] stood at 10 µM; in data set [14], 4 µM; in data set [15], 4 µM; in [6] it was 20 µM; in data set [7] it was 10 µM. In [16], the Tmax was 0.5 h. This molecule also showed a Cmax in [17] of 131 ng/mL. Also, the half-life in [18] was found to be 3.7 h.
Take `CO[C@H]1/C=C/O[C@@]2(C)Oc3c(C)c(O)c4c(O)c(c(/C=N/N5CCN(C)CC5)c(O)c4c3C2=O)NC(=O)/C(C)=C\C=C\[C@H](C)[C@H](O)[C@@H](C)[C@@H](O)[C@@H](C)[C@H](OC(C)=O)[C@@H]1C`: in data set [19], the outcome was inactive.
Regarding `O=C1/C(=C/c2ccccn2)CNC[C@H]1Cc1ccccn1`, the zone of inhibition at 100000 µM in data set [1] came out at 4.6 mm. The IC50 in [5] amounted to 50 µM.
